Experimental data from PubChem BioAssay.
This is one part of the list. Activity calls are given as the source filed them.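 The calls were made as follows, unless noted: active = mean activation over triplicate wells above the hit cutoff derived from the earlier primary screen (cut at about 11% in these data); inactive = the rest.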

Tests used:
[1] = test system: DAF-12 nuclear receptor (Heterodera glycines), GAL4-LBD fusion; assay: H. glycines DAF-12 receptor agonists, confirmation, cell-based, luminescence, HEK293, GAL4-LBD fusion (AID 743050); settings: HEK293 GAL4-hgDAF12 luciferase reporter, agonist mode; at 6.8 µM; hits give high values; percent of butyrate response;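 also: 0% = DMSO low control and 100% = 2 mM sodium butyrate high control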
[2] = target: Oxysterols receptor LXR-beta (Homo sapiens) (UniProt P55055); assay: LXR agonists, Gal4 luciferase reporter, confirmation, counter-screen for hgDAF-12 agonist project, cell-based, luminescence, HEK293, H. glycines campaign (AID 743051;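 active = mean activation of the triplicate above a set limit carried over from the primary screen, none filed active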); settings: 24 h, at 6.8 µM, hits give high values
Oxysterols receptor LXR-beta (Homo sapiens), sequence (P55055 whole entry, looked up, the tested form may be a part): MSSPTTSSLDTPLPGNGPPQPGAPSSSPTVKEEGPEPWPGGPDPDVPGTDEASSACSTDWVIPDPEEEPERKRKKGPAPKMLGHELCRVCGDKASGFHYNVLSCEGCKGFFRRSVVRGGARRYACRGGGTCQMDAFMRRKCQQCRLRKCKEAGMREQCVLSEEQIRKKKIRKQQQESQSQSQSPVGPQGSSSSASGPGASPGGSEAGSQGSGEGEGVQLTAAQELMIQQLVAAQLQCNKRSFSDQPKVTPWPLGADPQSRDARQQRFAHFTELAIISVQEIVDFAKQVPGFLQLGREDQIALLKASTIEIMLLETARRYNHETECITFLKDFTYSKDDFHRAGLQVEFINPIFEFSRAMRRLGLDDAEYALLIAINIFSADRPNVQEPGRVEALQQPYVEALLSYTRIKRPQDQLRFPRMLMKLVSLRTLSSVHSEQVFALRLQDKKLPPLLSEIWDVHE
Outline: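 Test system: HEK293 cells with Gal4-LXR and tk-luc reporter | Incubation: 24 h exposure, 37 °C | Signal: One-Glo luminescence after 15 min | Measure: % activation versus DMSO and positive controls | Benchmarks: DMSO low control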

Row | SMILES | activation [1] | activation [2]
1 | O=C(CCSc1ccccc1)N1CCN(c2ccccc2F)CC1 | 14.2% (active) | 0.48% (inactive)
2 | O=[N+]([O-])c1cc(S(=O)(=O)N2CCCC2)ccc1NN=C1CCCC1 | -0.65% (inactive) | -0.04% (inactive)
3 | O=C(NCCOc1ccccc1)c1ccccc1 | 13.3% (active) | 0.69% (inactive)
4 | COc1ccc(/C=C2/CCCc3ccccc3C2=O)cc1 | 18.7% (active) | 0.78% (inactive)
5 | CC(C)n1c(=O)[nH]c2cc(C(=O)Nc3ccccc3)ccc21 | 5.08% (inactive) | 0.17% (inactive)
6 | COc1ccc(NC(=O)Nc2ccc3nsnc3c2)cc1 | 13.8% (active) | 0.54% (inactive)
